Experimental data published in ChEMBL document CHEMBL1129660, “Studies on 6-aminoquinolones: synthesis and antibacterial evaluation of 6-amino-8-methylquinolones” (J Med Chem, 1996).
≈ marks a conversion by molar mass, not a printed value.

What was measured:
Assay type in all cases: functional
[1] = Geometric mean of antibacterial activity (Gram -ve bacteria) of the compound
Method in brief: (§1)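 Geometric means calculated from agar-dilution MICs (µg/mL), taken separately across the five Gram-positive and the eight Gram-negative panel strains.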

Enterobacter cloacae = assay: Antibacterial activity tested against Enterobacter cloacae OMNFI 174
Escherichia coli [2] = assay: Antibacterial activity tested against Escherichia coli ISF 432
Method in brief: (§2)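 MICs (µg/mL) determined by conventional agar dilution against a panel of eight Gram-negative and five Gram-positive reference strains.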

Staphylococcus aureus [3] = assay: Antibacterial activity against Staphylococcus aureus MPR 5; method in brief: as §2
[4] = tested on: Staphylococcus epidermidis; assay: Antibacterial activity tested against Staphylococcus epidermidis CPHL A2; method in brief: as §2
Pseudomonas aeruginosa = assay: Antibacterial activity tested against P. ae (Pseudomonas aeruginosa) ATCC 9027; method in brief: as §2
Escherichia coli [5] = assay: Antibacterial activity tested against Escherichia coli ATCC 8739; method in brief: as §2
Klebsiella pneumoniae = assay: Antibacterial activity tested against Klebsiella pneumoniae (Klebsiella pneumoniae) ATCC 10031; method in brief: as §2
Enterococcus faecalis = assay: Antibacterial activity tested against Streptococcus faecalis LEP Br; method in brief: as §2
Providencia stuartii = assay: Antibacterial activity tested against Providencia stuartii CNUR 5; method in brief: as §2
Shigella = assay: Antibacterial activity tested against Shigella enteritidis; method in brief: as §2
Proteus vulgaris = assay: Antibacterial activity tested against Proteus vulgaris CNUR 5; method in brief: as §2
[6] = tested on: Staphylococcus epidermidis; assay: Antibacterial activity tested against Staphylococcus epidermidis HCF Berset C; method in brief: as §2
Bacteria = assay: Geometric mean of antibacterial activity (Gram +ve bacteria) of the compound; method in brief: as §1
Staphylococcus aureus [7] = assay: Antibacterial activity against Staphylococcus aureus ATCC 6538; method in brief: as §2

| MIC (Enterobacter cloacae) [µg/mL] | MIC (Escherichia coli [2]) [µg/mL] | MIC (Staphylococcus aureus [3]) [µg/mL] | MIC [4] [µg/mL] | MIC (Escherichia coli [5]) [µg/mL] | MIC (Klebsiella pneumoniae) [µg/mL] | MIC (Enterococcus faecalis) [µg/mL] | MIC (Providencia stuartii) [µg/mL] | MIC (Shigella) [µg/mL] | MIC (Proteus vulgaris) [µg/mL] | MIC [6] [µg/mL] | MIC (Staphylococcus aureus [7]) [µg/mL] | SMILES | Geometric mean [1] | MIC (Pseudomonas aeruginosa) [µg/mL] | Geometric mean (Bacteria) |
| --- | --- | --- | --- | --- | --- | --- | --- | --- | --- | --- | --- | --- | --- | --- | --- |
| > 128 | 16 (≈ 37.9 µM) | 64 (≈ 151 µM) | 128 (≈ 303 µM) | > 128 | 16 (≈ 37.9 µM) | 128 (≈ 303 µM) | 128 (≈ 303 µM) | > 128 | 128 (≈ 303 µM) | 64 (≈ 151 µM) | 64 (≈ 151 µM) | COc1ccc(-n2cc(C(=O)O)c(=O)c3cc(N)c(N4CCN(C)CC4)c(C)c32)cc1 | 76.109 | > 128 | 84.45 |
| 4 (≈ 10.1 µM) | 4 (≈ 10.1 µM) | 0.06 (≈ 0.152 µM) | 0.25 (≈ 0.632 µM) | 4 (≈ 10.1 µM) | 0.125 (≈ 0.316 µM) | 2 (≈ 5.06 µM) | 1 (≈ 2.53 µM) | 2 (≈ 5.06 µM) | 64 (≈ 162 µM) | 0.125 (≈ 0.316 µM) | 0.06 (≈ 0.152 µM) | Cc1c(N2CCC3CCCCC3C2)c(N)cc2c(=O)c(C(=O)O)cn(C3CC3)c12 (stereo not given) | 4 | 64 (≈ 162 µM) | 0.186 |
| 16 (≈ 43.3 µM) | 0.5 (≈ 1.35 µM) | 0.5 (≈ 1.35 µM) | 1 (≈ 2.71 µM) | 0.5 (≈ 1.35 µM) | 0.5 (≈ 1.35 µM) | 16 (≈ 43.3 µM) | 8 (≈ 21.7 µM) | 16 (≈ 43.3 µM) | > 128 | 1 (≈ 2.71 µM) | 0.5 (≈ 1.35 µM) | Cc1c(N2CCCC(C)(C)C2)c(N)cc2c(=O)c(C(=O)O)cn(C3CC3)c12 | 6.17 | 64 (≈ 173 µM) | 1.132 |
| 1 (≈ 2.81 µM) | 0.03 (≈ 0.0844 µM) | 0.06 (≈ 0.169 µM) | 0.125 (≈ 0.352 µM) | 0.03 (≈ 0.0844 µM) | 0.03 (≈ 0.0844 µM) | 2 (≈ 5.63 µM) | 0.25 (≈ 0.703 µM) | 1 (≈ 2.81 µM) | 32 (≈ 90 µM) | 0.25 (≈ 0.703 µM) | 0.03 (≈ 0.0844 µM) | Cc1c(N2CCCC(C)C2)c(N)cc2c(=O)c(C(=O)O)cn(C3CC3)c12 (stereo not given) | 0.414 | 4 (≈ 11.3 µM) | 0.162 |
| 64 (≈ 153 µM) | 4 (≈ 9.54 µM) | 0.25 (≈ 0.596 µM) | 4 (≈ 9.54 µM) | 64 (≈ 153 µM) | 64 (≈ 153 µM) | 4 (≈ 9.54 µM) | 64 (≈ 153 µM) | 64 (≈ 153 µM) | 64 (≈ 153 µM) | 2 (≈ 4.77 µM) | 64 (≈ 153 µM) | Cc1c(N2CCc3ccccc3C2)c([N+](=O)[O-])cc2c(=O)c(C(=O)O)cn(C3CC3)c12 | 45.25 | 64 (≈ 153 µM) | 3.482 |
| 0.03 (≈ 0.0835 µM) | 0.03 (≈ 0.0835 µM) | 0.03 (≈ 0.0835 µM) | 0.25 (≈ 0.696 µM) | 0.03 (≈ 0.0835 µM) | 0.03 (≈ 0.0835 µM) | 1 (≈ 2.78 µM) | 2 (≈ 5.56 µM) | 0.03 (≈ 0.0835 µM) | 2 (≈ 5.56 µM) | 0.25 (≈ 0.696 µM) | 0.06 (≈ 0.167 µM) | Cc1c(N2CCN(C)CC2)c(F)cc2c(=O)c(C(=O)O)cn(C3CC3)c12 | 0.145 | 2 (≈ 5.56 µM) | 0.162 |
| 0.5 (≈ 1.35 µM) | 0.03 (≈ 0.081 µM) | 8 (≈ 21.6 µM) | 2 (≈ 5.4 µM) | 0.03 (≈ 0.081 µM) | 0.03 (≈ 0.081 µM) | 32 (≈ 86.4 µM) | 4 (≈ 10.8 µM) | 0.25 (≈ 0.675 µM) | 64 (≈ 173 µM) | 4 (≈ 10.8 µM) | 8 (≈ 21.6 µM) | CC1CN(c2cc3c(cc2N)c(=O)c(C(=O)O)cn3C2CC2)CC(C)(C)N1 (stereo not given) | 0.451 | 2 (≈ 5.4 µM) | 6.964 |
| 0.125 (≈ 0.351 µM) | 0.03 (≈ 0.0842 µM) | 1 (≈ 2.81 µM) | 1 (≈ 2.81 µM) | 0.125 (≈ 0.351 µM) | 0.03 (≈ 0.0842 µM) | 4 (≈ 11.2 µM) | 2 (≈ 5.61 µM) | 0.06 (≈ 0.168 µM) | 4 (≈ 11.2 µM) | 1 (≈ 2.81 µM) | 1 (≈ 2.81 µM) | Cc1c(N2CCNC(C)C2)c(N)cc2c(=O)c(C(=O)O)cn(C3CC3)c12 (stereo not given) | 0.225 | 1 (≈ 2.81 µM) | 1.319 |
